Most compounds without a hit are left out; they make up all but 1.9% or so of the library.
SKBR3 24h inh: SK-BR-3 proliferation inhibitors. actives 0.47% (n = 41,000). viability, % at 10 µM. AID 847. SK-BR-3 viability, CellTiter-Glo ATP luminescence, 24 h; active compounds read low;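 active means viability at or below the median of all test compounds minus 3 SD, in both replicates if run twice, cut at about 45% in these data; inconclusive means duplicate replicates that disagree with each other; inactive means viability above that cutoff in every replicate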;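 further: 100% = median untreated cell wells and 0% = median positive control drug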
HEK293 NFkB inh: inhibitors of the PMA/ionomycin-induced NF-kB reporter in HEK293 cells; HEK-293 NF-kB luciferase reporter, luminescence; inhibition, % at 3 µM; actives 0.21% (n = 62,000);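 active means inhibition above the mean of all tested compounds plus 3 SD, cut at about 40% in these data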;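 further: 0% = stimulated DMSO wells and 100% = 10 µM reference inhibitor 5653914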
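Timing: 1 h pretreatment, 16 h stimulation, 37 °C; system: HEK-293 cells with stable firefly luciferase reporter driven by four HIV NF-kB elements; doses: 3 µM once, 0.30% DMSO; measured by: luciferase luminescence; control set: DMSO and 10 µM reference inhibitor; repeats: single test; reagent: PMA plus ionomycin mix as NF-kB-activating stimulus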
mHtt clearance: mutant huntingtin protein clearance | HeLa Exon1htt(103Q)mCFP, aggregate imaging; zero = plate's median compound well | inhibition, % at 1.5 µM | actives 0.42% (n = 47,000) | AID 853;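 active means inhibition of aggregate fluorescence above about 70%, also judged a hit by eye on the cell image, limit read from the data, passing the limit was not always enough; inconclusive means no rule stated for this call; inactive means not judged a hit on image review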;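 further: cells exposed to compound for three days before fixation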
Jurkat tox 60K: cytotoxic compounds reducing Jurkat cell viability; actives 1.2% (n = 56,000); inhibition, % at 4 µM; Jurkat E6.1 viability, ATP luminescence, 48 h;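 active means inhibition above the mean inhibition of all tested compounds plus 3 SD, cut at about 28% in these data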
HER2 expr 66K: Her2 kinase expression inhibition; actives 0.69% (n = 65,000); P04626; HER2 level % of control, % at 10 µM; AID 645; SKBR-3 HER2 protein level, AlphaScreen, 18-24 h; active compounds read low;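 active means HER2 level under 5% of the carrier-only control; inconclusive means no clear call, values can overlap the other calls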;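 further: 100% = DMSO carrier and 0% = 500 nM PU-H71 HSP90 inhibitor; lower value means stronger loss of Her2 protein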
Target sequence (P04626 whole entry, looked up): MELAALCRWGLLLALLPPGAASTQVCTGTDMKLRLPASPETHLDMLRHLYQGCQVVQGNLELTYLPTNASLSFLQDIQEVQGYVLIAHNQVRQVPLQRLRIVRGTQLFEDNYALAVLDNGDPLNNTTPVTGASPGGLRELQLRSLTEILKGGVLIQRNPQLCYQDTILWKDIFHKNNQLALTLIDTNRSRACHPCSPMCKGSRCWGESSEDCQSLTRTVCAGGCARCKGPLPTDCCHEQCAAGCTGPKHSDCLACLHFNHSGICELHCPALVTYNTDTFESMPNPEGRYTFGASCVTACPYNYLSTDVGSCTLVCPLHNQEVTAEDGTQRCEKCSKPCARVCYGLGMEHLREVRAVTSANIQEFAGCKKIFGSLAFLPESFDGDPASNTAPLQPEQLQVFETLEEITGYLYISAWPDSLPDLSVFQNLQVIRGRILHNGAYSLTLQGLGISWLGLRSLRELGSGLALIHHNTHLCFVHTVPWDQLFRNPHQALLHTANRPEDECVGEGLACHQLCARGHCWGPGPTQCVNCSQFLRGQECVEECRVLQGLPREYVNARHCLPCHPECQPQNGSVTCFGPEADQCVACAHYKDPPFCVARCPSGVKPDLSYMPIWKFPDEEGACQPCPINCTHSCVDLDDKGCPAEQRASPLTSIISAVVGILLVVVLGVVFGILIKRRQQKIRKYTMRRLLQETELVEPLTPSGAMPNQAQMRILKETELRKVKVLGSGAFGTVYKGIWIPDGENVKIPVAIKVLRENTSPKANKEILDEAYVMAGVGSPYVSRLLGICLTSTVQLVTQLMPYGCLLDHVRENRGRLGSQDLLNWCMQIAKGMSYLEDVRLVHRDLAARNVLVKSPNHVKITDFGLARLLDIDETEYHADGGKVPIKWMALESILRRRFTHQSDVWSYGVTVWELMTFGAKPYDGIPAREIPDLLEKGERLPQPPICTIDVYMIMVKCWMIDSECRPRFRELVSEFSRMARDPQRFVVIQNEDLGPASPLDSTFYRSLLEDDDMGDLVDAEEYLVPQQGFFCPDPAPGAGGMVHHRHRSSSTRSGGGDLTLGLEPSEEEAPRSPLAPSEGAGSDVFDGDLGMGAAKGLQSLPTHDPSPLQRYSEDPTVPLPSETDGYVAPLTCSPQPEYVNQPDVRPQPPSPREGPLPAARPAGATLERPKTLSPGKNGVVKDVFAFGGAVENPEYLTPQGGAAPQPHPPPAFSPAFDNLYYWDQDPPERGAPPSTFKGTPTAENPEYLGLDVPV
Active calls of the source: *; i = inactive; ? = inconclusive; · = not tested or not shown.

SMILES	SKBR3 24h inh	HEK293 NFkB inh	mHtt clearance	Jurkat tox 60K	HER2 expr 66K
Oc1ccc(N=Cc2ccc(-c3cccs3)s2)cc1	·	30	-13	10	-22*
CC(C)SCCCOc1ccc(C(C)(C)C)cc1	·	·	5	·	·
CCSc1nnc(NC(=O)c2ccccn2)s1	·	-36	·	76*	106
Cc1ccccc1Nc1nc(N)nc(CN2C(=O)NC3(CCCCC3C)C2=O)n1 (configuration not stated)	·	14	·	6	90
CC1CCN(c2ccccc2N)CC1	102	0	10	-7	?
CC(C(=O)N(C1CC1)C1(C(=O)Nc2ccccc2)CCCC1)N1C(=O)c2ccccc2C1=O (configuration not stated)	·	12	·	3	83
COc1ccc(C(=O)NCCc2nnc(SCC(=O)Nc3ccccc3C(C)C)n2C)cc1	·	·	-18	·	·
C=C(C)COc1ccc(-c2n[nH]c(C)c2Oc2ccccc2OC)c(O)c1	97	0	·	-2	-6.3*
COC(=O)Cc1cc(=O)[nH]c(Nc2nc3ccccc3o2)n1	89	-9	75*	0	76
Cc1nc2c(sc3nc4c(cc32)COC(C)(C)C4)c(=O)n1CC(=O)NCc1ccco1	123	18	·	·	74
Cc1ccc(C(=O)NCCn2cc(SCC(=O)Nc3cc(C)on3)c3ccccc32)cc1	·	47*	·	7	72
CCOc1ccc(Br)cc1C1NC(=O)c2c(sc3c2CCN(C)C3)N1 (configuration not stated)	91	9	·	4	93
N#CC(c1ccc(Cl)cc1)c1ccc(Cl)nn1 (configuration not stated)	·	·	-7	·	·
O=C(NC1CC1)c1cc2c(s1)-c1ccccc1OC2	·	-5	·	38*	73
CCN(CC(F)(F)C(F)F)S(=O)(=O)c1ccc(NC(=O)OC)cc1	86	11	16	-6	102
CCCCCCC1CC(CSc2ncn[nH]2)OC1=O (configuration not stated)	111	10	·	-1	92
O=C(Cc1ccccc1)Nc1ccc2oc(-c3cccnc3)nc2c1	82	4	21	4	108
CCOC(=O)C(CC)Sc1nc(-c2ccc(OC)cc2)nc2c1c(=O)n(C)c(=O)n2C (configuration not stated)	·	11	·	2	69
O=C(NCc1ccccc1)N[C@@H](Cc1c[nH]c2ccccc12)C(=O)O	111	-3	·	-11	93
CCn1c(SCC(=O)N2CCOCC2)nc2oc3c(Cl)cc(Cl)cc3c(=O)c2c1=O	98	15	37	3	-1.7*
O=C(NC1CCCC1)C1C2C=CC(C2)C1C(=O)N1CCOCC1 (configuration not stated)	101	9	78*	4	89
O=C(COC(=O)CCCN1C(=O)c2ccccc2C1=O)Nc1ncc(Cl)cc1Cl	·	14	72*	1	119
Clc1ccccc1CSc1nnc(-c2ccccn2)n1Cc1ccco1	129	13	-5	·	97
CC1(C)Cc2nc3sc4c(SCC(=O)NCc5ccco5)ncnc4c3cc2CO1	88	7	-196	78*	·
CN1c2ccccc2C(C)(C)C12C=Cc1cc(O)ccc1O2 (configuration not stated)	·	18	·	54*	18
SMILES	SKBR3 24h inh	HEK293 NFkB inh	mHtt clearance	Jurkat tox 60K	HER2 expr 66K
CCSc1nnnn1-c1ccccc1	·	·	34	·	·
Cc1ccc(OCCN2CCN(C(=O)CCC(=O)Nc3nnc(C)s3)CC2)cc1	107	4	9	13	113
CN(C)c1ccnc(NCc2ccccc2)c1C#N	·	1	-4	-1	105
CCn1cc(S(=O)(=O)CC(=O)N2CCc3ccccc32)c2ccccc21	·	10	·	2	1.6*
COC(=O)C1=C(N)Oc2cc(C)n(CC3CCCO3)c(=O)c2C1c1ccccc1OC (configuration not stated)	119	7	-16	-1	97
Cc1nc(CCNC(=O)COc2ccccc2)cs1	·	-9	74*	0	71
CCOC(=O)c1c(C)oc2c1c1c(c3ccccc32)OCN(Cc2cccnc2)C1	56	-4	·	3	55
COC(=O)/C=C/S(=O)(=O)c1ccc(NC(C)=O)cc1	2.1*	2	-18	71*	-20*
CCOc1ccccc1NC(=O)C1CCN(c2ccc(S(=O)(=O)N3CCCC3)cc2)CC1	72	25	72*	1	103
CCCCn1c(CN2CCN(c3cccc(Cl)c3)CC2)nc2c1c(=O)[nH]c(=O)n2C	·	33	i	80*	92
COc1ccc(-n2ncc3c(N(C)C4CCCCC4)ncnc32)cc1	·	46*	·	-1	100
O=c1[nH]c2ccccc2n1Cc1ccc(F)cc1	·	7	·	1	103
Cc1nn(Cc2cccc(C(=O)NCC(C)C)c2)c(C)c1Br	·	·	57	·	·
COc1ccccc1-c1cc2ccccc2[nH]1	·	·	37	·	·
O=C(Cc1c(C(=O)O)[nH]c2ccccc12)NC1CCN(Cc2ccccc2)CC1	104	-11	·	·	·
CSC1=C(C#N)C(c2ccc(Cl)cc2)C2=C(CC(C)(C)CC2=O)N1 (configuration not stated)	·	5	·	36*	51
COc1ccc(N2CCn3c2nc2c3c(=O)n(CCCc3ccccc3)c(=O)n2C)c(OC)c1	·	22	·	50*	75
N#CC(C(=O)NC1CCCCC1)c1nc2ccccc2nc1N1CCCCC1 (configuration not stated)	92	11	·	1	88
O=C(O)c1ccc2nc(C(F)(F)F)[nH]c2c1	105	10	·	-9	86
COc1ccc(C(=O)N2CCN(c3cccc(Cl)c3)CC2)c(OC)c1	·	16	7	56*	40
O=C(NCc1ccccc1)c1noc2c1CCCC2	95	2	·	56*	82
CCOc1ccccc1C(=O)N1CCN(c2cccc(Cl)c2)CC1	95	40*	·	98*	48
Oc1ccc(COCc2ccccc2)c2cccnc12	49	7	-29	68*	82
COc1ccccc1NC(=O)C1=C(C)NC(=O)NC1c1cccc(OC)c1OC (configuration not stated)	87	9	12	5	107
CCN(c1cccc(C)c1)c1nc2ccsc2c(=O)s1	·	·	-33	·	·
SMILES	SKBR3 24h inh	HEK293 NFkB inh	mHtt clearance	Jurkat tox 60K	HER2 expr 66K
COc1ccc(OCC(=O)Nc2ccc(S(=O)(=O)N3CCOCC3)cc2)cc1	133	-2	87*	-1	99
CCCCCC(=O)Nc1ccc2oc(-c3cccnc3)nc2c1	111	5	71*	0	61
C=C(C)COc1ccc(-c2[nH]ncc2-c2ccc(OC)c(OC)c2)c(O)c1	121	58*	·	65*	16
COc1ccc(CCNc2c(C)c(C)nc3ncnn23)cc1	87	46*	24	92*	84
O=C(NCc1ccc(F)cc1)c1cnn2ccccc12	·	·	75*	·	·
Clc1ccc(-n2nnnc2-c2ccccc2)cc1Cl	·	7	·	4	152

High-throughput results from PubChem BioAssay.
